Tests used:
[1] = target: T1, Signal transducer and activator of transcription 3 (Homo sapiens, UniProt P40763); experiment: Inhibition of IL-6 induced STAT3 transcriptional activity in human HEK-Blue IL-6 cells assessed as secreted embryonic alkaline phosphatase reporter gene expression by microplate reader
In short: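 HEK-Blue IL-6 reporter cells were treated for 20 h, and STAT3 pathway activity was quantified from secreted SEAP using a detection reagent. […] Values are averages of three independent experiments.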

[2] = target: T1, Signal transducer and activator of transcription 3; experiment: Inhibition of IL-6 induced STAT3 transcriptional activity in human HEK-Blue IL-6 cells assessed as secreted embryonic alkaline phosphatase reporter gene expression measured after 20 hrs by microplate reader
In short: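 HEK-Blue IL-6 reporter cells were treated for 20 h. IL-6/JAK/STAT3 pathway activity was quantified from secreted SEAP using a detection reagent, with parallel MTT viability. Values are averages of three independent experiments.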

T1 sequence (P40763 whole entry): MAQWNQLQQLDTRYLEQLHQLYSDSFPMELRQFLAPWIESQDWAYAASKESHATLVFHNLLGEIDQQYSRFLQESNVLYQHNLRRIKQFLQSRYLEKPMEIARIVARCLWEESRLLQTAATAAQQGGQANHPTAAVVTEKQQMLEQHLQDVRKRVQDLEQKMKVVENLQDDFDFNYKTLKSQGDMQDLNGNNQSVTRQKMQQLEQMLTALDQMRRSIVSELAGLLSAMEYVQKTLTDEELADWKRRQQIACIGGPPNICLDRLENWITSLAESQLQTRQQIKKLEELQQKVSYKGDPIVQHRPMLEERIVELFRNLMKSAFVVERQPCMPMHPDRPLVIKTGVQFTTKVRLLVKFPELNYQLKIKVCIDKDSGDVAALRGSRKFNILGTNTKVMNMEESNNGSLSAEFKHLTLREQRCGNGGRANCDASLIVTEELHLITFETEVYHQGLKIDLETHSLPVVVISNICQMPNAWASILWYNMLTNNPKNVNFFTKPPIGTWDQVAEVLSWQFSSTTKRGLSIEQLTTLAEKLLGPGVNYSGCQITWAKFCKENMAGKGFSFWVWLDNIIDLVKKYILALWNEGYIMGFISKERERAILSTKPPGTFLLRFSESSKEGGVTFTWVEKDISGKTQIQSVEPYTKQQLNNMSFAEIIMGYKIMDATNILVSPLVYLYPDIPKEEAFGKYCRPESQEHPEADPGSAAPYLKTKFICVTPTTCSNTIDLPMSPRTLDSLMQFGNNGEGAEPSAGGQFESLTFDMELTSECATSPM

| Compound | IC50 [1] [µM] | IC50 [2] [µM] |
| --- | --- | --- |
| CC(=O)Oc1ccccc1C(=O)Nc1ncc([N+](=O)[O-])s1 [Alinia] | 9.98 | 9.8 |
| C[C@H](NC(=O)/C(C#N)=C/c1cccc(Br)n1)c1ccccc1 [Wp 1066] | 1.79 | 2.5 |

From BindingDB's records for doi:10.1021/acsmedchemlett.0c00544 (Peking University Health Science Center, 2021)
